Data published in ChEMBL document CHEMBL3393009 (J Med Chem, 2015).
The source made the active and inactive calls. No cut-off for these calls is given here.

Tests used:
[1] = biological target: T1, Tyrosine-protein kinase JAK3 (Homo sapiens) (UniProt P52333); assay: Inhibition of JAK3 (JH1 domain-catalytic) (unknown origin) at 1 uM
T1 sequence (whole entry): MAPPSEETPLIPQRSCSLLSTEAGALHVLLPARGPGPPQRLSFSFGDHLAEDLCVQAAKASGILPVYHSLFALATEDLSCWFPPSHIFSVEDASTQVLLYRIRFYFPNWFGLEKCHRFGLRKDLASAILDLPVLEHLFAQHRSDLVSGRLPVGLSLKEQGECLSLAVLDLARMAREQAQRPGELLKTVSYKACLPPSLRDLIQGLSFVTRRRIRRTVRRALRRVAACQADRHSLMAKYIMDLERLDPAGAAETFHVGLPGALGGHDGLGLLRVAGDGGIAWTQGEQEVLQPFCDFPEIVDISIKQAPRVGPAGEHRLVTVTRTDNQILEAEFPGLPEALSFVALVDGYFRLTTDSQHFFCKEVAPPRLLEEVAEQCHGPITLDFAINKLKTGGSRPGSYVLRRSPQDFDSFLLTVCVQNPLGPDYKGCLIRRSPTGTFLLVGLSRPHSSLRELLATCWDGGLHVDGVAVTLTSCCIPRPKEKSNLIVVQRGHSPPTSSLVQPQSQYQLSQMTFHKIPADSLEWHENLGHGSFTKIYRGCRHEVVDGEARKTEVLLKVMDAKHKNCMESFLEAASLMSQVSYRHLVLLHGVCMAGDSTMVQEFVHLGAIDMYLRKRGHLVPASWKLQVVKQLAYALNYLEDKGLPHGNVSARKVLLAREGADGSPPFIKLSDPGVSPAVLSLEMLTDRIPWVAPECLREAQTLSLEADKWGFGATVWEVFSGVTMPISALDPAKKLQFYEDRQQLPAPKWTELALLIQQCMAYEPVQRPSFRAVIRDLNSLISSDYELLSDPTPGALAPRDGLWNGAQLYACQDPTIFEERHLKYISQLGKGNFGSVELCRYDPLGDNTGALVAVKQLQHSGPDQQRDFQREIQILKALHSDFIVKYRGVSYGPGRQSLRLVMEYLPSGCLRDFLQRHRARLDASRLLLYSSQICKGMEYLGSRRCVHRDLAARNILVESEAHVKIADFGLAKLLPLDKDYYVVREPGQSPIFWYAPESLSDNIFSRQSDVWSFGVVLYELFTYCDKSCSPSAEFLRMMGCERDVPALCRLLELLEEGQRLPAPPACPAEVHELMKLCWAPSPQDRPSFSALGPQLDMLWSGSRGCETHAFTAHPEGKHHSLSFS

[2] = system: Mus musculus; assay: Inhibition of wild type LRRK2 […] phosphorylation in BAC-transgenic C57BL/6J mouse brain at 3 to 100 mg/kg, sc measured after 90 mins post dose; assay type: functional; conditions: dose mg/kg 3-100; route subcutaneous
Procedure, shortened: (§1)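 Mice given compound subcutaneously in 10% NMP/20% SBECD vehicle: four-month-old C57BL/6J (wild type) or seven-month-old LRRK2 BAC-Tg G2019S. Tissues collected 90 min after dose. pS935, and pS1292 (custom antibody) in transgenic brain, read by Western blot of brain/kidney lysates against vehicle controls. Mean ± SEM.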

[3] = system: Mus musculus; assay: Effect on total LRRK2 protein level in BAC-transgenic C57BL/6J mouse brain at 3 to 100 mg/kg, sc measured after 90 mins post dose; assay type: ADME, organism-based; parameters: dose 3-100 mg/kg, route subcutaneous; conditions: in vivo, 1.5 h
[4] = system: Mus musculus; assay: Inhibition of LRRK2 […] mutant S1292 phosphorylation in BAC-transgenic mouse at 3 to 100 mg/kg, sc measured after 90 mins post dose; assay type: functional; conditions: dose mg/kg 3-100; route subcutaneous; procedure, shortened: as §1
[5] = Apparent permeability from apical to basolateral side by cell based assay; assay type: physicochemical; conditions: not told
[6] = system: Rattus norvegicus; assay: fCmax in Wistar Han rat at 60 mg/kg, po bid for 14 days; assay type: ADME, organism-based; parameters: dose 60 mg/kg, route oral; conditions: in vivo, 336 h
[7] = Half life in dog at 5 mg/kg, po; assay type: ADME, organism-based, Canis lupus familiaris; parameters: dose 5 mg/kg, route oral; conditions: in vivo
[8] = Clearance in rat liver microsomes; assay type: ADME; conditions: read-out: CLH
[9] = Volume of distribution at steady state in non-human primate at 5 mg/kg, po; assay type: ADME, organism-based; parameters: dose 5 mg/kg, route oral; conditions: monkey, in vivo
[10] = Cmax in rat at 5 mg/kg, po; assay type: ADME, organism-based; parameters: dose 5 mg/kg, route oral; conditions: in vivo
[11] = system: Rattus norvegicus; assay: Toxicity in Wistar Han rat assessed as changes in lung parameters at 6 to 60 mg/kg, po bid for 14 days by H and E staining method; assay type: organism-based; parameters: dose 6-60 mg/kg, route oral; conditions: in vivo, 336 h
[12] = Clearance in human liver microsomes; assay type: ADME; conditions: read-out: CLH
Procedure, shortened: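 Human liver microsomal clearance.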

[13] = Drug coverage index, ratio of average concentration ( 0 to 24 hrs) in Wistar Han rat at 6 to 60 mg/kg, po bid for 14 days to IC50 for LRRK2 […] phosphorylation in Wistar Han rat brain at 6 to 60 mg/kg, po bid for 14 days; assay type: ADME, organism-based; conditions: in vivo
Procedure, shortened: (§2)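 Wistar Han rats (200–300 g, 8–11 weeks old) were dosed by oral gavage twice daily for 14 days. Vehicle was 10% propylene glycol/20% PEG400/70% 9.5% methocellulose.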

[14] = system: Rattus norvegicus; assay: fAUC in Wistar Han rat at 6 mg/kg, po bid for 14 days; assay type: ADME, organism-based; parameters: dose 6 mg/kg, route oral; conditions: in vivo, 336 h
Procedure, shortened: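 Wistar Han rats dosed orally twice daily in 10% propylene glycol/20% PEG400/methylcellulose vehicle. Unbound plasma exposure measured on days 1 and 11.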

[15] = system: Rattus norvegicus; assay: Toxicity in Wistar Han rat assessed as changes in clinical chemistry parameters at 6 to 60 mg/kg, po bid for 14 days; assay type: organism-based; parameters: dose 6-60 mg/kg, route oral; conditions: in vivo, 336 h
Procedure, shortened: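 Wistar Han rats (200–300 g, 8–11 weeks) dosed by oral gavage twice daily for 14 days. Vehicle: 10% propylene glycol/20% PEG400/70% methylcellulose solution. RBC parameters, electrolytes, food consumption, body weight, clinical chemistry and urinary biomarkers recorded.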

[16] = system: Rattus norvegicus; assay: fCmax in Wistar Han rat at 6 mg/kg, po bid for 14 days; assay type: ADME, organism-based; parameters: dose 6 mg/kg, route oral; conditions: in vivo, 336 h
[17] = Drug coverage index, ratio fCmax in Wistar Han rat at 20 mg/kg, po bid for 14 days to IC50 for LRRK2 […] phosphorylation in Wistar Han rat brain at 6 to 60 mg/kg, po bid for 14 days; assay type: ADME, organism-based; conditions: in vivo, 336 h; procedure, shortened: as §2
[18] = AUC in rat at 5 mg/kg, po; assay type: ADME, organism-based; parameters: dose 5 mg/kg, route oral; conditions: plasma
[19] = system: Mus musculus; assay: Inhibition of LRRK2 […] mutant […] phosphorylation in BAC-transgenic mouse at 3 to 100 mg/kg, sc measured after 90 mins post dose; assay type: functional; conditions: dose mg/kg 3-100; route subcutaneous; procedure, shortened: as §1
[20] = Cmax in non-human primate at 5 mg/kg, po; assay type: ADME, organism-based; parameters: dose 5 mg/kg, route oral; conditions: monkey, in vivo
[21] = system: Rattus norvegicus; assay: Inhibition of LRRK2 […] phosphorylation in Wistar Han rat brain at 6 to 60 mg/kg, po bid for 14 days; assay type: functional; conditions: dose mg/kg 6-60
[22] = Half life in non-human primate at 5 mg/kg, po; assay type: ADME, organism-based; parameters: dose 5 mg/kg, route oral; conditions: monkey, in vivo
[23] = Toxicity in Wistar Han rat at 6 to 60 mg/kg, po bid for 14 days; assay type: organism-based; parameters: dose 6-60 mg/kg, route oral; conditions: in vivo
Procedure, shortened: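 Exploratory 14-day study in Wistar Han rats (200–300 g, 8–11 weeks old at start). Dosing was by oral gavage twice daily in 10% propylene glycol/20% PEG400/70% 9.5% methocellulose. Unbound plasma exposure was measured on days 1 and 11. Endpoints were RBC parameters, electrolytes, food consumption, body weight, clinical chemistry, urinary renal biomarkers and kidney appearance.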

[24] = system: Rattus norvegicus; assay: fCmax in Wistar Han rat at 20 mg/kg, po bid for 14 days; assay type: ADME, organism-based; parameters: dose 20 mg/kg, route oral; conditions: in vivo, 336 h

## N#Cc1cccc(-c2c[nH]c3ncnc(N4CCOCC4)c23)c1
[1]
  inhibition: inactive
[2]
  fIC50: 8 nM
[3]
  Activity: Non-toxic
[4]
  fIC50: 21 nM
[5]
  Papp A→B: 27 ×10⁻⁶ cm/s
[6]
  fCmax: 1050 nM
[7]
  half-life: 0.78 h
[8]
  CLint scaled: 131 mL/min/kg
[9]
  Vdss: 1.06 L/kg
[10]
  Cmax: 181 ng/mL
[11]
  Activity: Non-toxic
[12]
  CLint scaled: 36 mL/min/kg
[13]
  Ratio: 31
[14]
  fAUC: 0.843 µM·h
[15]
  Activity: Non-toxic
[16]
  fCmax: 86 nM
[17]
  Ratio: 25
[18]
  AUC: 629 ng·h/mL
[19]
  fIC50: 103 nM
[20]
  Cmax: 25 ng/mL
[21]
  fIC50: 15 nM
[22]
  half-life: 2.27 h
[23]
  MTD at 336 h: > 60 mg/kg/day
[24]
  fCmax: 380 nM
